What was measured:
Type in all cases: functional, cell-based
PBMC [1] = assay: Immunomodulatory activity in human PBMC assessed as induction of IP10 after 24 hrs
In short: (§1)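 Human PBMCs plated at 5 × 10^6 cells/mL; compounds dissolved in PBS added at various concentrations, 37 °C for 24 h. Supernatant cytokines/chemokines quantified with human Luminex multiplex kit.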

PBMC [2] = assay: Immunomodulatory activity in human PBMC assessed as induction of IL6 after 24 hrs; in short: as §1
PBMC [3] = assay: Immunomodulatory activity in human PBMC assessed as induction of IFNalpha after 24 hrs; in short: as §1
PBMC [4] = assay: Immunomodulatory activity in human PBMC assessed as induction of MIP1alpha after 24 hrs; in short: as §1
PBMC [5] = assay: Immunomodulatory activity in human PBMC assessed as induction of IL10 after 24 hrs; in short: as §1
PBMC [6] = assay: Immunomodulatory activity in human PBMC assessed as induction of IL12 after 24 hrs; in short: as §1

Measured: Activity

Nc1ccn([C@@H]2O[C@H](COP(=O)(S)O[C@H]3[C@@H](O)[C@H](n4cnc5c(N)ncnc54)O[C@@H]3COP(=O)(S)O[C@H]3[C@@H](O)[C@H](n4ccc5c(=O)[nH]c(N)nc54)O[C@@H]3COP(=O)(S)O[C@H]3[C@@H](O)[C@H](n4ccc(=O)[nH]c4=O)O[C@@H]3COP(=O)(S)O[C@H]3[C@@H](O)[C@H](n4ccc5c(=O)[nH]c(N)nc54)O[C@@H]3COP(=O)(S)O[C@H]3[C@@H](O)[C@H](n4cnc5c(N)ncnc54)O[C@@H]3COP(=O)(S)O[C@H]3[C@@H](O)[C@H](n4cnc5c(N)ncnc54)O[C@@H]3CO)[C@@H](OP(=O)(S)OC[C@H]3O[C@@H](n4ccc5c(=O)[nH]c(N)nc54)[C@H](O)[C@@H]3OP(=O)(S)OC[C@H]3O[C@@H](n4ccc(N)nc4=O)[C@H](O)[C@@H]3OP(=O)(S)OC[C@H]3O[C@@H](n4ccc(=O)[nH]c4=O)[C@H](O)[C@@H]3OP(=O)(S)OC[C@H]3O[C@@H](n4ccc(=O)[nH]c4=O)[C@H](O)[C@@H]3OP(=O)(S)OCC(O)COP(=O)(S)O[C@H]3[C@@H](O)[C@H](n4ccc(=O)[nH]c4=O)O[C@@H]3COP(=O)(S)O[C@H]3[C@@H](O)[C@H](n4ccc(=O)[nH]c4=O)O[C@@H]3COP(=O)(S)O[C@H]3[C@@H](O)[C@H](n4ccc(N)nc4=O)O[C@@H]3COP(=O)(S)O[C@H]3[C@@H](O)[C@H](n4ccc5c(=O)[nH]c(N)nc54)O[C@@H]3COP(=O)(S)O[C@H]3[C@@H](O)[C@H](n4ccc(N)nc4=O)O[C@@H]3COP(=O)(S)O[C@H]3[C@@H](O)[C@H](n4cnc5c(N)ncnc54)O[C@@H]3COP(=O)(S)O[C@H]3[C@@H](O)[C@H](n4ccc5c(=O)[nH]c(N)nc54)O[C@@H]3COP(=O)(S)O[C@H]3[C@@H](O)[C@H](n4ccc(=O)[nH]c4=O)O[C@@H]3COP(=O)(S)O[C@H]3[C@@H](O)[C@H](n4ccc5c(=O)[nH]c(N)nc54)O[C@@H]3COP(=O)(S)O[C@H]3[C@@H](O)[C@H](n4cnc5c(N)ncnc54)O[C@@H]3COP(=O)(S)O[C@H]3[C@@H](O)[C@H](n4cnc5c(N)ncnc54)O[C@@H]3CO)[C@H]2O)c(=O)n1 (stereo partly drawn)
active: PBMC [1] Dose-dependent effect | PBMC [2] Dose-dependent effect | PBMC [3] Dose-dependent effect | PBMC [4] Dose-dependent effect | PBMC [5] Dose-dependent effect | PBMC [6] Dose-dependent effect

Nc1ccn([C@@H]2O[C@H](COP(=O)(S)O[C@H]3[C@@H](O)[C@H](n4cnc5c(N)ncnc54)O[C@@H]3COP(=O)(S)O[C@H]3[C@@H](O)[C@H](n4cnc5c(N)ncnc54)O[C@@H]3CO)[C@@H](OP(=O)(S)OC[C@H]3O[C@@H](n4ccc(=O)[nH]c4=O)[C@H](O)[C@@H]3OP(=O)(S)OC[C@H]3O[C@@H](n4ccc5c(=O)[nH]c(N)nc54)[C@H](O)[C@@H]3OP(=O)(S)OC[C@H]3O[C@@H](n4cnc5c(N)ncnc54)[C@H](O)[C@@H]3OP(=O)(S)OC[C@H]3O[C@@H](n4ccc(N)nc4=O)[C@H](O)[C@@H]3OP(=O)(S)OC[C@H]3O[C@@H](n4ccc5c(=O)[nH]c(N)nc54)[C@H](O)[C@@H]3OP(=O)(S)OC[C@H]3O[C@@H](n4ccc(N)nc4=O)[C@H](O)[C@@H]3OP(=O)(S)OC[C@H]3O[C@@H](n4ccc(=O)[nH]c4=O)[C@H](O)[C@@H]3OP(=O)(S)OC[C@H]3O[C@@H](n4ccc(=O)[nH]c4=O)[C@H](O)[C@@H]3OP(=O)(S)OCC(O)COP(=O)(S)O[C@H]3[C@@H](O)[C@H](n4ccc(=O)[nH]c4=O)O[C@@H]3COP(=O)(S)O[C@H]3[C@@H](O)[C@H](n4ccc(=O)[nH]c4=O)O[C@@H]3COP(=O)(S)O[C@H]3[C@@H](O)[C@H](n4ccc(N)nc4=O)O[C@@H]3COP(=O)(S)O[C@H]3[C@@H](O)[C@H](n4ccc5c(=O)[nH]c(N)nc54)O[C@@H]3COP(=O)(S)O[C@H]3[C@@H](O)[C@H](n4ccc(N)nc4=O)O[C@@H]3COP(=O)(S)O[C@H]3[C@@H](O)[C@H](n4cnc5c(N)ncnc54)O[C@@H]3COP(=O)(S)O[C@H]3[C@@H](O)[C@H](n4ccc5c(=O)[nH]c(N)nc54)O[C@@H]3COP(=O)(S)O[C@H]3[C@@H](O)[C@H](n4ccc(=O)[nH]c4=O)O[C@@H]3COP(=O)(S)O[C@H]3[C@@H](O)[C@H](n4ccc(N)nc4=O)O[C@@H]3COP(=O)(S)O[C@H]3[C@@H](O)[C@H](n4cnc5c(N)ncnc54)O[C@@H]3COP(=O)(S)O[C@H]3[C@@H](O)[C@H](n4cnc5c(N)ncnc54)O[C@@H]3CO)[C@H]2O)c(=O)n1 (stereo partly drawn)
active: PBMC [1] Dose-dependent effect | PBMC [2] Dose-dependent effect | PBMC [3] Dose-dependent effect | PBMC [4] Dose-dependent effect | PBMC [5] Dose-dependent effect | PBMC [6] Dose-dependent effect

Nc1ccn([C@@H]2O[C@H](COP(=O)(S)O[C@H]3[C@@H](O)[C@H](n4cnc5c(N)ncnc54)O[C@@H]3COP(=O)(S)O[C@H]3[C@@H](O)[C@H](n4ccc5c(=O)[nH]c(N)nc54)O[C@@H]3COP(=O)(S)O[C@H]3[C@@H](O)[C@H](n4ccc(=O)[nH]c4=O)O[C@@H]3COP(=O)(S)O[C@H]3[C@@H](O)[C@H](n4ccc(=O)[nH]c4=O)O[C@@H]3COP(=O)(S)O[C@H]3[C@@H](O)[C@H](n4cnc5c(N)ncnc54)O[C@@H]3COP(=O)(S)O[C@H]3[C@@H](O)[C@H](n4cnc5c(N)ncnc54)O[C@@H]3CO)[C@@H](OP(=O)(S)OC[C@H]3O[C@@H](n4ccc5c(=O)[nH]c(N)nc54)[C@H](O)[C@@H]3OP(=O)(S)OC[C@H]3O[C@@H](n4ccc(N)nc4=O)[C@H](O)[C@@H]3OP(=O)(S)OC[C@H]3O[C@@H](n4ccc(=O)[nH]c4=O)[C@H](O)[C@@H]3OP(=O)(S)OC[C@H]3O[C@@H](n4ccc(=O)[nH]c4=O)[C@H](O)[C@@H]3OP(=O)(S)OCC(O)COP(=O)(S)O[C@H]3[C@@H](O)[C@H](n4ccc(=O)[nH]c4=O)O[C@@H]3COP(=O)(S)O[C@H]3[C@@H](O)[C@H](n4ccc(=O)[nH]c4=O)O[C@@H]3COP(=O)(S)O[C@H]3[C@@H](O)[C@H](n4ccc(N)nc4=O)O[C@@H]3COP(=O)(S)O[C@H]3[C@@H](O)[C@H](n4ccc5c(=O)[nH]c(N)nc54)O[C@@H]3COP(=O)(S)O[C@H]3[C@@H](O)[C@H](n4ccc(N)nc4=O)O[C@@H]3COP(=O)(S)O[C@H]3[C@@H](O)[C@H](n4cnc5c(N)ncnc54)O[C@@H]3COP(=O)(S)O[C@H]3[C@@H](O)[C@H](n4ccc5c(=O)[nH]c(N)nc54)O[C@@H]3COP(=O)(S)O[C@H]3[C@@H](O)[C@H](n4ccc(=O)[nH]c4=O)O[C@@H]3COP(=O)(S)O[C@H]3[C@@H](O)[C@H](n4ccc(=O)[nH]c4=O)O[C@@H]3COP(=O)(S)O[C@H]3[C@@H](O)[C@H](n4cnc5c(N)ncnc54)O[C@@H]3COP(=O)(S)O[C@H]3[C@@H](O)[C@H](n4cnc5c(N)ncnc54)O[C@@H]3CO)[C@H]2O)c(=O)n1 (stereo partly drawn)
active: PBMC [1] Dose-dependent effect | PBMC [2] Dose-dependent effect | PBMC [3] Dose-dependent effect | PBMC [4] Dose-dependent effect | PBMC [5] Dose-dependent effect | PBMC [6] Dose-dependent effect
